T cruzi repl – inhibitors of intracellular T. cruzi growth, primary screen, luminescence, NIH3T3 host cells; T. cruzi beta-gal in NIH3T3, 90 h; inhibition, % (concentration not given with the values); 1.4% of 300,000 active; AID 1885, 2009;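 active = mean inhibition across valid replicates above about 55%, limit read from the data; inconclusive = mean below that limit but half or more replicates reach it; inactive = mean below it, under half of replicates reach it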;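 also: signal also drops with host cell toxicity which is not excluded here; higher percent means less beta-gal luminescence so fewer parasites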
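System – NIH/3T3 host cells with β-galactosidase reporter T. cruzi · Doses – single 50 nL compound addition per well in DMSO · Reagent – 5000 T. cruzi trypomastigotes/well · Medium – Low-serum DMEM with 2% FBS · Timing – ≥90 h infection period, 3 h prior cell attachment · Evaluation – parasite load inhibition, % · Technique – GalScreen luminescence, 60 min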
SKKanGAS inh – S. pyogenes SKKanGAS growth inhibitors in kanamycin, primary screen, streptokinase expression inhibitor project, SKKanGAS strain, BacTiter-Glo luminescence | inhibition, % at 7.5 µM | 6 h | 1.3% of 300,000 active;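 active = mean replicate score, as percent of positive control median, at least 50; inconclusive = mean below 50 but one replicate at or above 50; inactive = mean and every replicate below 50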;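 also: strain carries kanamycin resistance gene driven by streptokinase promoter and grows in 40 µg/ml kanamycin; loss of luminescence reflects streptokinase promoter inhibition or plain growth inhibition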
Beta apoptosis – inhibitors of cytokine-induced beta cell apoptosis, primary screen, luminescence; INS-1E cytokine-induced death, ATP luminescence, 48 h; percent of positive-control rescue, neutral wells zero; protection from apoptosis, % (test concentration not listed); 0.8% of 300,000 active; AID 435005, 2010;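 active = Every replicate reaches about 75%, or at least half do and their mean reaches it too, limit read from the data; inconclusive = At least half of replicates reach the limit but their mean does not; inactive = Under half of replicates reach the limit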;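 also: higher means more ATP so stronger rescue from cytokine killing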
Mdm2-MdmX inh – inhibitors of human Mdm2-MdmX association, primary screen, cell-based, luminescence, split luciferase, SaOS-2, uHTS; Protein Mdm4 (Homo sapiens) + E3 ubiquitin-protein ligase Mdm2 (Homo sapiens), …; SaOS-2 split-luciferase Mdm2/MdmX complementation; inhibition, % at 8 µM; 3% of 330,000 active; AID 485346, 2010;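 active = inhibition of at least 50% at 8 µM in the primary screen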
CSC inhib – cancer stem cell viability inhibitors, primary screen, luminescence; inhibition, % at 7.5 µM; AID 2717, 2010; 1.1% of 300,000 active; cancer stem cell-like cells viability; in the data active = inhibition above about 75%; inconclusive = no clear call, values can overlap the other calls; tested in HMLE shEcad cells
Calb FLC – C. albicans growth inhibition with fluconazole, primary screen, CaCi-2 strain, Alamar Blue fluorescence; 0.57% of 300,000 active; C. albicans CaCi-2 + fluconazole, 48 h; AID 1979, 2009; growth inhibition, % (concentration not given with the values);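 active = growth inhibition above about 58% in most replicates, limit read from the data, passing the limit was not always enough; inconclusive = exactly half the replicates above a set limit; inactive = most replicates below a set limit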;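 also: all wells also contain fluconazole at 8 µg/ml as a sub-toxic cotreatment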
Mdm2 MdmX conf – Mdm2-MdmX complex disruptors, retested hits, confirmation, luminescence, single concentration | shares compounds with Mdm2-MdmX inh | Mdm2-MdmX binding, luminescent assay | inhibition, % at 8 µM | 55% of 10,000 active | AID 489028, 2010; in the data active = inhibition above about 40%
FLuc counter – full-length luciferase signal inhibition, confirmation, counter-screen for Mdm2/MdmX interaction inhibitor project, cell-based, single concentration, SaOS-2; shares compounds with Mdm2-MdmX inh; SaOS-2 full-length luciferase counterscreen, luminescence; inhibition, % at 8 µM; 77% of 6,200 active; AID 504607, 2011;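 active = mean inhibition at 8 µM reaching about 37%, which flags the compound as non-specific, limit read from the data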;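 also: p53-null SaOS-2 cells with luciferase driven by a doxycycline-inducible promoter; compound on cells about two nights before reading with doxycycline added after day one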
A number is an active result; i = inactive; ? = inconclusive; nt = no result given. Sampled rows, rich in hits. Any-hit rate of the full collection: about 5.7%.

SMILES	T cruzi repl	SKKanGAS inh	Beta apoptosis	Mdm2-MdmX inh	CSC inhib	Calb FLC	Mdm2 MdmX conf	FLuc counter
Cc1cc(NC(=O)c2c(F)cccc2Cl)n(-c2nc3ccccc3[nH]2)n1	i	118.5	i	68.0	i	108.9	i	nt
O=C(CCC(=O)N1CCCC1)N1CCCC1	i	i	i	i	i	i	nt	nt
O=C(CNc1ccc2ccccc2c1)NNC1=NCCC1	i	i	i	i	i	i	nt	nt
O=C(Nc1cccc([N+](=O)[O-])c1)Nc1ccc2c(c1)CCC2	57	i	i	72	i	i	i	nt
Cc1ccc(Nc2nc(N)nc(CSc3ncccn3)n2)cc1	i	i	i	i	i	i	nt	nt
COc1ccc(C(=O)NC(=S)Nc2ccccc2N2CCOCC2)cc1Br	i	i	i	i	i	i	nt	nt
O=C(NC(=S)Nc1ccccc1N1CCOCC1)c1cccc([N+](=O)[O-])c1	i	i	i	i	i	i	nt	nt
O=C(Nc1cccc([N+](=O)[O-])c1)c1cccc(C(=O)Nc2cccc([N+](=O)[O-])c2)c1	i	i	i	76	i	i	45	71
Fc1ccc(N2CCN(c3cnc4ccccc4n3)CC2)cc1	i	i	nt	i	nt	i	nt	nt
CCOc1ccc(Oc2ccc(Cl)cc2NC(=O)C2=COCCO2)cc1	i	i	i	i	nt	i	nt	nt
Cc1cc2oc(=O)cc(C)c2cc1NC(=O)CCl	i	i	i	58	i	i	i	nt
CCCc1cnc(NCCNCC(O)COc2ccc(Cl)c(Cl)c2)nc1 (stereo not drawn)	i	i	i	56	i	i	i	nt
COc1ccc(C(=O)Nc2nc3c(s2)CCCC3)cc1S(=O)(=O)N1CCCc2ccccc21	i	i	i	90.7	nt	i	89.7	i
COC(=O)[C@@]1(Cc2ccc(OC)cc2)[C@@H]2C(=CC(=O)[C@H]2CC(=O)C(=O)N2CCCC2)CN1C(=O)c1ccccc1	nt	nt	i	69	i	nt	i	nt
Oc1ccc(/C=N/Nc2ccc(C(F)(F)F)cn2)c(O)c1	i	i	i	64	102	100	i	56
COc1ccc2c(c1)[nH]c1c(=O)n(/N=C/C3C(C)C=C(C)CC3C)c(=O)[nH]c12 (stereo not drawn)	i	i	i	69	100	i	i	nt
Cc1nn(-c2ccccc2)c(C)c1/C=N/NC(=O)c1cc(-c2ccccc2)n[nH]1	i	i	i	59	i	i	63	79
CCCc1cc(=O)[nH]c(SCC(=O)NC(=O)OCC)n1	i	i	i	i	i	i	nt	nt
O=[N+]([O-])c1c(Nc2ccccn2)cc(Cl)c2nonc12	59.8	i	114.7	100.3	96.1	i	100.1	i
C/C(=N\NC(=O)C(N)=O)c1cccc(C(F)(F)F)c1	i	i	nt	i	i	i	nt	nt
CN(C)c1cc(Nc2ccc(O)cc2)c([N+](=O)[O-])c2nonc12	i	i	i	i	i	i	nt	nt
Cc1ccc(NS(=O)(=O)c2cc([N+](=O)[O-])ccc2NNC(=S)Nc2cc(C)ccc2C)c(C)c1	i	i	?	94	80	i	88	39
C=C(C)C(O)Cc1c(OC)ccc(C(=O)/C=C/c2ccc(O)cc2)c1O (stereo not drawn)	nt	nt	nt	i	nt	nt	nt	nt
COc1ccc(-c2cc(C(F)(F)F)n3ncc(C(=O)N4CCc5ccccc5C4)c3n2)cc1	63.1	nt	i	54.2	i	i	i	nt
O=C(NC(=S)Nc1ccccc1N1CCCC1)c1ccccc1[N+](=O)[O-]	i	i	i	nt	i	i	nt	nt

Bioassay records deposited in PubChem BioAssay by several laboratories.
